ChEMBL document CHEMBL4837222, “Design and synthesis of novel benzothiophene analogs as selective estrogen receptor covalent antagonists against breast cancer” (Eur J Med Chem, 2021)

Assays:
[1] = molecular target: T1, Estrogen receptor (Homo sapiens) (UniProt P03372); assay: Covalent antagonist activity at ERalpha in human MCF7 cells assessed as decrease in estradiol-induced GREB1 mRNA expression level at 0.25 to 10 uM measured after 24 hrs by RT-PCR analysis; type: cell-based; settings: filed as antagonist, dose 0.25-10 µM
T1 sequence (whole entry): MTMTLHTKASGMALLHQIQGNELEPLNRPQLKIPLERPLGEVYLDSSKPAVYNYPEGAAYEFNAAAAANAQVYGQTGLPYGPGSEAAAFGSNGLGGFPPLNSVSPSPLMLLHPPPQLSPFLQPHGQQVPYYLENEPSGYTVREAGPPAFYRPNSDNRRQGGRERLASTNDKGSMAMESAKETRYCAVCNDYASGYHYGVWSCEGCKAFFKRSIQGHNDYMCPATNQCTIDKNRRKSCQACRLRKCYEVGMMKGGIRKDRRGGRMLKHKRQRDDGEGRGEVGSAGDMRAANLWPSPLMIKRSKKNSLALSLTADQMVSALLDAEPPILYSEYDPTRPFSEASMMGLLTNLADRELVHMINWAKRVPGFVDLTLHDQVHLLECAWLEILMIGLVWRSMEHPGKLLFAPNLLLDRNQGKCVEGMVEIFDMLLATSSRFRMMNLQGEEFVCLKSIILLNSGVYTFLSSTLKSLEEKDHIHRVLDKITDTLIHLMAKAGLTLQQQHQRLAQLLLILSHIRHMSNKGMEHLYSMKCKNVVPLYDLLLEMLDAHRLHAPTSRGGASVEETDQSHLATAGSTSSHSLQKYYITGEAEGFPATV
Summary of the method: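 MCF-7 cells stimulated with estradiol, then co-incubated 24 h with compound at 0.25, 0.5, 1 and 10 µM. RNA was reverse-transcribed and GREB1 or TFF1 measured by SYBR Green qPCR: 95 °C 10 min, then 40 cycles of 95 °C 5 s, 60 °C 60 s, 95 °C 15 s. Normalised to GAPDH, ΔΔCT method.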

MCF7 [2] = assay: Cell cycle arrest in human MCF7 cells assessed as accumulation at S phase at 10 uM measured after 48 hrs by propidium iodide staining based flow cytometric analysis (reference value: 63.32%); type: functional
MCF7 [3] = assay: Cell cycle arrest in human MCF7 cells assessed as accumulation at G2/M phase at 10 uM measured after 48 hrs by propidium iodide staining based flow cytometric analysis (reference value: 12.24%); type: functional
MCF7 [4] = assay: Cell cycle arrest in human MCF7 cells assessed as accumulation at G0/G1 phase at 5 uM measured after 48 hrs by propidium iodide staining based flow cytometric analysis (reference value: 24.44%); type: functional
MCF7 [5] = assay: Cell cycle arrest in human MCF7 cells assessed as accumulation at G0/G1 phase at 10 uM measured after 48 hrs by propidium iodide staining based flow cytometric analysis (reference value: 24.44%); type: functional
Estrogen receptor = molecular target: T2, Estrogen receptor (Homo sapiens, UniProt P03372); assay: Induction of ERalpha activity in human ishikawa cells assessed as induction of cell proliferation at 156 to 5000 nM measured after 3 days; type: cell-based; settings: 72 h, 5 µM, dose 156-5000 nM, time 3 day
T2 sequence (P03372 whole entry): T1 sequence (whole entry)

MCF7 [6] = assay: Cell cycle arrest in human MCF7 cells assessed as accumulation at S phase at 1 uM measured after 48 hrs by propidium iodide staining based flow cytometric analysis (reference value: 63.32%); type: functional
MCF7 [7] = assay: Induction of apoptosis in human MCF7 cells assessed as early apoptotic cells at 1 uM incubated for 24 hrs by AnnexinV-FITC/propidium iodide staining based flow cytometric analysis (reference value: 0.8%); type: functional
MCF7 [8] = assay: Induction of apoptosis in human MCF7 cells assessed as early apoptotic cells at 10 uM incubated for 24 hrs by AnnexinV-FITC/propidium iodide staining based flow cytometric analysis (reference value: 0.8%); type: functional
MCF7 [9] = assay: Cell cycle arrest in human MCF7 cells assessed as accumulation at G2/M phase at 5 uM measured after 48 hrs by propidium iodide staining based flow cytometric analysis (reference value: 12.24%); type: functional

For `O=C(/C=C/CNCCOc1ccc(Oc2c(-c3ccc(F)cc3)sc3cc(O)ccc23)cc1)N1CCC1`, the inhibition [1] was “Dose-Dependent Effect”, the Activity (MCF7 [2]) was 38.75% and the Activity (MCF7 [3]) was 18.3%. For the same compound, the Activity (MCF7 [4]) was 37.54%, the Activity (MCF7 [5]) was 42.95% and the Activity (Estrogen receptor) was “Not Active”. It also gave an Activity (MCF7 [6]) of 51.43%, an Activity (MCF7 [7]) of 0.8% and an Activity (MCF7 [8]) of 12.5%. The Activity (MCF7 [9]) was 15.48%.
